From ChEMBL document CHEMBL1817584, “Synthesis of novel fluconazoliums and their evaluation for antibacterial and antifungal activities” (2011)
Converted amounts (≈) assume the structure as drawn.

Key:
Type in all cases: functional
[1] = system: Escherichia coli; assay: Antibacterial activity against Escherichia coli ATCC 8099 after 24 hrs by twofold serial dilution method; details: ATCC 8099, 24 h
In short: (§1)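 Each bacterial suspension was adjusted with sterile saline to 1 × 10⁵ CFU. Compounds were first dissolved in DMSO as stock solutions, then diluted in Mueller–Hinton broth in twofold steps (8, 4, 2, 1, 0.5, 0.25). Dilutions were inoculated and incubated at 37 °C for 24 h, and MIC was read. DMSO plus inoculum without drug served as a solvent control.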

[2] = system: Bacillus; assay: Antibacterial activity against Bacillus proteus ATCC 13315 after 24 hrs by twofold serial dilution method; details: ATCC 13315, 24 h; in short: as §1
[3] = system: Pseudomonas aeruginosa; assay: Antibacterial activity against Pseudomonas aeruginosa ATCC 27853 after 24 hrs by twofold serial dilution method; details: ATCC 27853, 24 h; in short: as §1
[4] = system: Candida albicans; assay: Antifungal activity against Candida albicans ATCC 76615 after 24 hrs by twofold serial dilution method; details: ATCC 76615, 24 h
In short: (§2)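 A fungal spore suspension was made in sterile distilled water from a 1-day-old culture grown on Sabouraud agar, then tested against serial dilutions of compounds (DMSO stocks) to determine MIC.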

[5] = system: Bacillus subtilis; assay: Antibacterial activity against Bacillus subtilis ATCC 21216 after 24 hrs by twofold serial dilution method; details: ATCC 21216, 24 h; in short: as §1
[6] = system: Staphylococcus aureus; assay: Antibacterial activity against Staphylococcus aureus ATCC 6538 after 24 hrs by twofold serial dilution method; details: ATCC 6538, 24 h; in short: as §1
[7] = system: Staphylococcus aureus; assay: Antibacterial activity against methicillin-resistant Staphylococcus aureus N315 after 24 hrs by twofold serial dilution method; details: N315, 24 h
In short: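 Compounds were dissolved in DMSO as stock, then diluted twofold in Mueller–Hinton broth. Chloromycin and norfloxacin were run as reference drugs. The inoculum was adjusted in sterile saline to 1 × 10⁵ CFU, and a DMSO-plus-inoculum well served as solvent control. Plates were incubated at 37 °C for 24 h and read as MIC.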

[8] = system: Aspergillus fumigatus; assay: Antifungal activity against Aspergillus fumigatus ATCC 96918 after 24 hrs by twofold serial dilution method; details: ATCC 96918, 24 h; in short: as §2
[9] = system: Bacillus; assay: Ratio of Chloromycin MIC to compound MIC for Bacillus proteus ATCC 13315
[10] = system: Escherichia coli; assay: Ratio of Chloromycin MIC to compound MIC for Escherichia coli ATCC 8099

Structure (SMILES) | MIC [1] [µg/mL] | MIC [2] [µg/mL] | MIC [3] [µg/mL] | MIC [4] [µg/mL] | MIC [5] [µg/mL] | MIC [6] [µg/mL] | MIC [7] [µg/mL] | MIC [8] [µg/mL] | Ratio [9] | Ratio [10]
BrCCOc1ccc2ccccc2c1 | 256 (≈ 1020 µM) | > 256 | > 256 | > 256 | > 256 | 256 (≈ 1020 µM) | > 256 | > 256 | – | –
O=C1c2cccc3c(Br)ccc(c23)C(=O)N1CCCBr | 256 (≈ 645 µM) | > 256 | > 256 | > 256 | > 256 | 128 (≈ 322 µM) | > 256 | 128 (≈ 322 µM) | – | –
O=C1c2cccc3c(Br)ccc(c23)C(=O)N1CCCCCCBr | > 256 | > 256 | > 256 | > 256 | > 256 | 256 (≈ 583 µM) | > 256 | 256 (≈ 583 µM) | – | –
CCCC[n+]1cnn(CC(O)(Cn2c[n+](CCCC)cn2)c2ccc(F)cc2F)c1.[Br-].[Br-] | 128 | 256 | 256 | 128 | > 256 | > 256 | > 256 | > 256 | – | –
CCCCCCCCCCCC[n+]1cnn(CC(O)(Cn2c[n+](CCCCCCCCCCCC)cn2)c2ccc(F)cc2F)c1.[Br-].[Br-] | 2 | 8 | 8 | 2 | > 256 | 2 | 32 | > 256 | – | –
CCCCCCCCCCCCCCCC[n+]1cnn(CC(O)(Cn2c[n+](CCCCCCCCCCCCCCCC)cn2)c2ccc(F)cc2F)c1.[Br-].[Br-] | 8 | 256 | 128 | 4 | 128 | 8 | 128 | > 256 | – | –
OC(Cn1c[n+](Cc2ccc(F)cc2F)cn1)(Cn1c[n+](Cc2ccc(F)cc2F)cn1)c1ccc(F)cc1F.[Br-].[Br-] | 64 | 128 | > 256 | 128 | 256 | 64 | 256 | > 256 | – | –
OC(Cn1c[n+](Cc2ccc(Cl)cc2Cl)cn1)(Cn1c[n+](Cc2ccc(Cl)cc2Cl)cn1)c1ccc(F)cc1F.[Cl-].[Cl-] | 4 | 0.5 | 4 | 16 | 16 | 8 | 4 | 128 | 32 | –
OC(Cn1c[n+](Cc2ccc(Cl)c(Cl)c2)cn1)(Cn1c[n+](Cc2ccc(Cl)c(Cl)c2)cn1)c1ccc(F)cc1F.[Cl-].[Cl-] | 32 | 8 | 16 | 4 | 32 | 8 | 64 | 128 | – | –
OC(Cn1c[n+](Cc2ccccc2Cl)cn1)(Cn1c[n+](Cc2ccccc2Cl)cn1)c1ccc(F)cc1F.[Cl-].[Cl-] | 128 | 8 | > 256 | 128 | 256 | 32 | 256 | 32 | – | –
OC(Cn1c[n+](Cc2cccc(Cl)c2)cn1)(Cn1c[n+](Cc2cccc(Cl)c2)cn1)c1ccc(F)cc1F.[Cl-].[Cl-] | 32 | 128 | 64 | 4 | 64 | 4 | 32 | 256 | – | –
OC(Cn1c[n+](Cc2ccc(Cl)cc2)cn1)(Cn1c[n+](Cc2ccc(Cl)cc2)cn1)c1ccc(F)cc1F.[Cl-].[Cl-] | 256 | 256 | 16 | 256 | 256 | 64 | > 256 | 64 | – | –
F[P-](F)(F)(F)(F)F.F[P-](F)(F)(F)(F)F.OC(Cn1c[n+](Cc2ccc(Cl)cc2Cl)cn1)(Cn1c[n+](Cc2ccc(Cl)cc2Cl)cn1)c1ccc(F)cc1F | ≤ 0.25 | 1 | 64 | 128 | 32 | 32 | 32 | 256 | – | 256
OC(Cn1c[n+](Cc2ccc(Cl)cc2Cl)cn1)(Cn1c[n+](Cc2ccc(Cl)cc2Cl)cn1)c1ccc(F)cc1F.[Br-].[Br-] | 16 | 4 | 64 | 64 | 32 | 64 | 64 | 128 | – | –
